Residue numbers refer to the chain shown, from its start. Names and notes keep the numbering of the source.

Compound in series [1]: C=C(F)c1sc(CNCCCNc2cc(=O)c3ccccc3[nH]2)c(C)c1Br
As to the kind of experiment: Activity of Staphylococcus aureus MetRS I57N mutant by ATP:PPi exchange assay in presence of methionine. A digest of the protocol:
(§1)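 Purified S. aureus MetRS (wild type or mutant; E. coli-expressed, ammonium sulfate cut, anion exchange) at 30 nM. ATP:PPi exchange at 30°C in 100 mM Tris-HCl pH 8.0, 5–10 mM Mg acetate, 80 mM KCl, 2.5 mM DTT, [32P]PPi plus cold PPi equal to ATP. Quenched with EDTA over 1–10 min, PEI-cellulose TLC, phosphorimager. Initial velocities versus varied ATP or methionine fit to Michaelis-Menten.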

Compound in series [2]: C=C(F)c1sc(CNCCCNc2cc(=O)c3ccccc3[nH]2)c(C)c1Br
As to the kind of experiment: Ratio of Kcat to Km for Staphylococcus aureus MetRS I57N mutant in presence of tRNA. Summed up: (§2)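 Purified recombinant S. aureus MetRS was assayed by tRNA aminoacylation at 30°C for 1 to 7.5 min to obtain initial rates. Buffer was Tris pH 8.0 with Mg acetate, 2.5 mM ATP, KCl, DTT, BSA, [3H]methionine and crude E. coli tRNA. Reactions were EDTA-stopped, and charged tRNA was read by scintillation proximity with polylysine beads at pH 2.0.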

Compound in series [3]: C=C(F)c1sc(CNCCCNc2cc(=O)c3ccccc3[nH]2)c(C)c1Br
As to the kind of experiment: Activity of Staphylococcus aureus MetRS I57N mutant by ATP:PPi exchange assay in presence of ATP. Summed up: as §1

Compound in series [4]: C=C(F)c1sc(CNCCCNc2cc(=O)c3ccccc3[nH]2)c(C)c1Br
As to the kind of experiment: Activity of streptococcus aureus MetRS I57N mutant by scintillation proximity assay in presence of tRNA. Conditions: Staphylococcus aureus. A general note: Scintillation proximity formats need no separation of bound from free tracer.

Compound in series [5]: C=C(F)c1sc(CNCCCNc2cc(=O)c3ccccc3[nH]2)c(C)c1Br
As to the kind of experiment: Ratio of Kcat to Km for Staphylococcus aureus MetRS I57N mutant in presence of ATP. Summed up: (§3)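 Purified recombinant S. aureus MetRS (30 nM) was assayed by ATP:PPi exchange at 30°C in Tris pH 8.0 with Mg acetate, KCl and DTT. [32P]PPi was matched to ATP, and ATP or methionine was varied. Time points from 1 to 10 min were quenched with EDTA, separated by PEI-cellulose TLC and read by phosphorimager. Initial rates were fitted to Michaelis-Menten.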

Compound in series [6]: C=C(F)c1sc(CNCCCNc2cc(=O)c3ccccc3[nH]2)c(C)c1Br
As to the kind of experiment: Ratio of Kcat to Km for Staphylococcus aureus MetRS I57N mutant in presence of methionine. A digest of the protocol:
as §3

Compound in series [7]: C=C(F)c1sc(CNCCCNc2cc(=O)c3ccccc3[nH]2)c(C)c1Br
As to the kind of experiment: Activity of Staphylococcus aureus MetRS V108M mutant by ATP:PPi exchange assay in presence of ATP. A digest of the protocol:
as §1

Compound in series [8]: C=C(F)c1sc(CNCCCNc2cc(=O)c3ccccc3[nH]2)c(C)c1Br
As to the kind of experiment: Ratio of Kcat to Km for Staphylococcus aureus MetRS V108M mutant in presence of methionine. A digest of the protocol:
as §3

Compound in series [9]: C=C(F)c1sc(CNCCCNc2cc(=O)c3ccccc3[nH]2)c(C)c1Br
As to the kind of experiment: Ratio of Kcat to Km for Staphylococcus aureus MetRS V108M mutant in presence of ATP. Summed up: as §3

Compound in series [10]: C=C(F)c1sc(CNCCCNc2cc(=O)c3ccccc3[nH]2)c(C)c1Br
As to the kind of experiment: Activity of Staphylococcus aureus MetRS V108M mutant by ATP:PPi exchange assay in presence of methionine. A digest of the protocol:
as §1

Compound in series [11]: C=C(F)c1sc(CNCCCNc2cc(=O)c3ccccc3[nH]2)c(C)c1Br
As to the kind of experiment: Ratio of Kcat to Km for Staphylococcus aureus MetRS V108M mutant in presence of tRNA. Summed up:
as §2

Compound in series [12]: C=C(F)c1sc(CNCCCNc2cc(=O)c3ccccc3[nH]2)c(C)c1Br
As to the kind of experiment: Activity of streptococcus aureus MetRS V108M mutant by scintillation proximity assay in presence of tRNA. Particulars: Staphylococcus aureus.

Compound in series [13]: C=C(F)c1sc(CNCCCNc2cc(=O)c3ccccc3[nH]2)c(C)c1Br
As to the kind of experiment: Ratio of Kcat to Km for Staphylococcus aureus MetRS G223C mutant in presence of methionine. Summed up: as §3

Compound in series [14]: C=C(F)c1sc(CNCCCNc2cc(=O)c3ccccc3[nH]2)c(C)c1Br
As to the kind of experiment: Activity of streptococcus aureus MetRS G223C mutant by scintillation proximity assay in presence of tRNA. Particulars: Staphylococcus aureus.

Compound in series [15]: C=C(F)c1sc(CNCCCNc2cc(=O)c3ccccc3[nH]2)c(C)c1Br
As to the kind of experiment: Ratio of Kcat to Km for Staphylococcus aureus MetRS G223C mutant in presence of ATP. Summed up:
as §3

Compound in series [16]: C=C(F)c1sc(CNCCCNc2cc(=O)c3ccccc3[nH]2)c(C)c1Br
As to the kind of experiment: Ratio of Kcat to Km for Staphylococcus aureus MetRS G223C mutant in presence of tRNA. Summed up:
as §2

Compound in series [17]: C=C(F)c1sc(CNCCCNc2cc(=O)c3ccccc3[nH]2)c(C)c1Br
As to the kind of experiment: Activity of Staphylococcus aureus MetRS G223C mutant by ATP:PPi exchange assay in presence of methionine. Summed up: as §1

Compound in series [18]: C=C(F)c1sc(CNCCCNc2cc(=O)c3ccccc3[nH]2)c(C)c1Br
As to the kind of experiment: Activity of Staphylococcus aureus MetRS G223C mutant by ATP:PPi exchange assay in presence of ATP. Summed up:
as §1

Compound in series [19]: C=C(F)c1sc(CNCCCNc2cc(=O)c3ccccc3[nH]2)c(C)c1Br
As to the kind of experiment: Activity of streptococcus aureus MetRS A247E mutant by scintillation proximity assay in presence of tRNA. Conditions: Staphylococcus aureus.

Compound in series [20]: C=C(F)c1sc(CNCCCNc2cc(=O)c3ccccc3[nH]2)c(C)c1Br
As to the kind of experiment: Ratio of Kcat to Km for Staphylococcus aureus MetRS A247E mutant in presence of methionine. Summed up:
as §3

Compound in series [21]: C=C(F)c1sc(CNCCCNc2cc(=O)c3ccccc3[nH]2)c(C)c1Br
As to the kind of experiment: Ratio of Kcat to Km for Staphylococcus aureus MetRS A247E mutant in presence of tRNA. A digest of the protocol: as §2

Compound in series [22]: C=C(F)c1sc(CNCCCNc2cc(=O)c3ccccc3[nH]2)c(C)c1Br
As to the kind of experiment: Activity of Staphylococcus aureus MetRS A247E mutant by ATP:PPi exchange assay in presence of methionine. Summed up: as §1

Compound in series [23]: C=C(F)c1sc(CNCCCNc2cc(=O)c3ccccc3[nH]2)c(C)c1Br
As to the kind of experiment: Activity of Staphylococcus aureus MetRS A247E mutant by ATP:PPi exchange assay in presence of ATP. A digest of the protocol: as §1

Compound in series [24]: C=C(F)c1sc(CNCCCNc2cc(=O)c3ccccc3[nH]2)c(C)c1Br
As to the kind of experiment: Ratio of Kcat to Km for Staphylococcus aureus MetRS A247E mutant in presence of ATP. Summed up:
as §3

B1: Methionine--tRNA ligase (Staphylococcus aureus subsp. aureus MW2), Q8NY00 I57N (protein)
chain: MAKETFYITTPIYYPSGNLHIGHAYSTVAGDVIARYKRMQGYDVRYLTGTDEHGQKNQEKAQKAGKTEIEYLDEMIAGIKQLWAKLEISNDDFIRTTEERHKHVVEQVFERLLKQGDIYLGEYEGWYSVPDETYYTESQLVDPQYENGKIIGGKSPDSGHEVELVKEESYFFNISKYTDRLLEFYDQNPDFIQPPSRKNEMINNFIKPGLADLAVSRTSFNWGVHVPSNPKHVVYVWIDALVNYISALGYLSDDESLFNKYWPADIHLMAKEIVRFHSIIWPILLMALDLPLPKKVFAHGWILMKDGKMSKSKGNVVDPNILIDRYGLDATRYYLMRELPFGSDGVFTPEAFVERTNFDLANDLGNLVNRTISMVNKYFDGELPAYQGPLHELDEEMEAMALETVKSYTESMESLQFSVALSTVWKFISRTNKYIDETTPWVLAKDDSQKDMLGNVMAHLVENIRYAAVLLRPFLTHAPKEIFEQLNINNPQFMEFSSLEQYGVLTESIMVTGQPKPIFPRLDSEAEIAYIKESMQPPATEEEKEEIPSKPQIDIKDFDKVEIKAATIINAEHVKKSDKLLKIQVDLDSEQRQIVSGIAKFYTPDDIIGKKVAVVTNLKPAKLMGQKSEGMILSAEKDGVLTLVSLPSAIPNGAVIK
The Km is the concentration of substrate that gives half-maximal velocity. One may read the kcat as the number of substrate molecules converted per active site and unit of time at saturation. The kcat/Km is the second-order rate constant that governs catalysis at low substrate concentration. In the case of B1, the Michaelis-Menten constant (Km) worked out at 25 µM in [1], 820 µM in series [3] and 0.93 µM in series [4]. Moreover, the kcat in [1] came to 14 s⁻¹; in [4], 0.023 s⁻¹. The kcat/Km in series [2] amounted to 25000 M⁻¹ s⁻¹; in [5], 17000 M⁻¹ s⁻¹; in series [6], 560000 M⁻¹ s⁻¹.

B2: Methionine--tRNA ligase (Staphylococcus aureus subsp. aureus MW2), Q8NY00 V108M (protein)
chain: B1 chain with N57I, V108M
With B2, the Michaelis constant (Km) amounted to 650 µM in [7], 140 µM in series [10] and 3.2 µM in series [12]. Also, the kcat/Km in series [8] was 110000 M⁻¹ s⁻¹; in series [9], 23000 M⁻¹ s⁻¹; in series [11], 230000 M⁻¹ s⁻¹. Further, the catalytic constant (kcat) stood at 15 s⁻¹ in [10] and 0.74 s⁻¹ in series [12].

B3: Methionine--tRNA ligase (Staphylococcus aureus subsp. aureus MW2), Q8NY00 G223C (protein)
chain: B1 chain with N57I, G223C
B3: the kcat/Km in series [13] amounted to 10000 M⁻¹ s⁻¹; in series [15] it was 13000 M⁻¹ s⁻¹; in series [16], 15000 M⁻¹ s⁻¹. Besides, the Km in [14] worked out at 2.5 µM; in series [17], 680 µM; in [18] it was 750 µM. The kcat in series [14] is 0.037 s⁻¹; in [17] it was 10 s⁻¹.

B4: Methionine--tRNA ligase (Staphylococcus aureus subsp. aureus MW2), Q8NY00 A247E (protein)
chain: B1 chain with N57I, A247E
As to B4, the Km in [19] is 1.3 µM; in series [22], 220 µM; in series [23], 1140 µM. Besides, the kcat came to 0.057 s⁻¹ in series [19] and 11 s⁻¹ in series [22]. The values for the kcat/Km in series [20], in [21] and in series [24] were 50000 M⁻¹ s⁻¹, 44000 M⁻¹ s⁻¹ and 10000 M⁻¹ s⁻¹, respectively.
